These results are taken from ChEMBL document CHEMBL1128682, “Design and synthesis of new naphthalenic derivatives as ligands for 2-[125I]iodomelatonin binding sites” (J Med Chem, 1995).

The term Ki denotes the dissociation constant of the complex between target and ligand, obtained from inhibition or displacement.

The first assay concerns the target T1, Melatonin receptor (Gallus gallus, UniProt P49288+P51050+P49285). Put plainly: Effect of compound on Melatonin receptor in chicken brain in the presence of GTP-gamma-S.
Consider `CCC(=O)NCCc1c(OC)ccc2ccccc12`, for which the Ki turned out to be 2.86 nM.

For another assay, the target named is T1, Melatonin receptor. Put plainly: Effect of compound on Melatonin receptor in chicken brain in the presence of MnCl2.
Take `CCC(=O)NCCc1c(OC)ccc2ccccc12`: the Ki stood at 0.297 nM.

Another assay has as its target T1, Melatonin receptor. Put plainly: Competitive binding by the displacement of 2-[125I]- Iodomelatonin binding from melatonin receptors in chicken brain membranes. The assay is classed as cell membranes, Membrane. Summed up:
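Whole chicken brain (Redbro, 4 months) homogenized in ice-cold 50 mM Tris-HCl pH 7.4, washed twice by centrifugation, and resuspended at 5 mg protein/mL. Filtration through PEI-soaked glass fiber filters, then gamma counting. Nonspecific binding defined with 10 μM 2-iodomelatonin. Triplicates. Ki from IC50 by Cheng-Prusoff; one or two determinations.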
In the case of `CC(=O)NCCc1cccc(F)c1`, the Ki is on record as greater than 1000 nM. In turn, `COc1ccc(OC)c(CCNC(=O)C2CC2)c1` gave a Ki of 386 nM. Consider `CCC(=O)NCCc1c(OC)ccc2ccccc12`, for which the Ki came out at 0.68 nM.

For the molecule `CC(=O)NCCc1cccc(Cl)c1`, the Ki is greater than 1000 nM. As for `CCc1ccc(OC)c(CCNC(C)=O)c1`, the Ki came to 217 nM.

Regarding `CCCCC(=O)NCCc1c(OC)ccc2ccccc12`, the Ki turned out to be 237 nM.

The molecule `CC(=O)NCCc1ccc(Cl)cc1` displayed a Ki greater than 1000 nM. `COc1ccc2ccccc2c1CCNC(C)=O` showed a Ki of 2.68 nM. Same read-out and setting: to `COc1ccc2ccccc2c1CCNC(=O)C(F)(F)F` belongs 0.54 nM; to `COc1ccc2ccc(OC)c(CCNC(C)=O)c2c1`, 0.1 nM. For the molecule `CCC(=O)NCCc1cc(Br)ccc1OC`, the Ki was 8 nM. The same measure, in the same setting: to `COc1cccc(CCNC(C)=O)c1` belongs 253 nM; to `COc1ccc2ccccc2c1CC(C)NC(=O)C(F)(F)F` (stereo not given), greater than 1000 nM. With `COc1ccc(C)cc1CCNC(C)=O`, the Ki is 192 nM.

`CCC(=O)NCCc1cc(OC)ccc1OC` gave a Ki of 17.5 nM. Still for that read-out and setting: the result for `COc1ccc2ccccc2c1CCNC(=O)C1CC1` reads 19.4 nM; that for `COc1ccccc1CCNC(C)=O`, 213 nM; that for `COc1ccc2ccccc2c1CC(C)NC(C)=O` (stereo not given), 421 nM.

The molecule `COc1ccc2ccc(OC)c(CCNC(=O)C3CC3)c2c1` came in with a Ki of 0.05 nM. `COc1ccc2ccc(OC)c(CCNC(=O)C(F)(F)F)c2c1` gave a Ki of 0.4 nM. Still for that read-out and setting: to `CC(=O)NCCc1cccc2ccccc12` belongs 321 nM; to `CCCCC(=O)NCCc1cc(OC)ccc1OC`, greater than 1000 nM. In turn, `COc1ccc(Br)cc1CCNC(C)=O` came in with a Ki of 42 nM.

In the case of `CCC(=O)NCCc1c(OC)ccc2ccc(OC)cc12`, the Ki is reported as 0.07 nM. The molecule `COc1ccc(CCNC(C)=O)cc1` showed a Ki greater than 1000 nM. `COc1ccc(OC)c(CCNC(C)=O)c1` came in with a Ki of 69.9 nM.

In turn, `CCCC(=O)NCCc1c(OC)ccc2ccccc12` came in with a Ki of 1.37 nM.

Turning to `CC(=O)NCCc1ccccc1Cl`, the Ki is greater than 1000 nM.
